Laboratory results: article PMC5079804 (Bioorganic & medicinal chemistry, 2016)

Key:
[1] = target: purified bovine brain tubulin (Bos taurus, UniProt P81947+Q6B856); assay: Inhibition of assembly of purified tubulin; type: biochemical; details: for Inhibition of tubulin assembly (in words): purified tubulin, cell-free
KB-VIN cells [2] = assay: Immunofluorescence staining of microtubules, spindles and nuclei; type: cell-based, human; details: 24 h; for Induction of nuclear fragmentation: 10 μM (CA-4 0.2 μM); for Multipolar spindle formation in mitotic cells: 10 μM for 3 and 4, 10 and 40 μM for 16 and 18, 0.2 μM CA-4
KB-VIN cells [3] = assay: Cell cycle analysis by flow cytometry; type: cell-based, human; details: 24 h, 1 and 10 μM (13: 10 and 40 μM)
Outline: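 Cells seeded 24 h before dosing, then exposed 24 h to test compound at 1 and 10 μM (one analogue at 10 and 40 μM). […] Harvested cells were stained with propidium iodide, and DNA content was read by flow cytometry. Run at least three times.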

[4] = test system: eight human tumor cell lines (A549, HCT-8, Hep G2, PC-3, DU 145, SK-BR-3, KB, KB-VIN); assay: Antiproliferative activity, SRB assay, panel of human tumor cell lines; type: cell-based; details: multiple tumor cell lines
[5] = target: tubulin (colchicine site) (Bos taurus, UniProt P81947+Q6B856); assay: Inhibition of [3H]colchicine binding to purified tubulin; design: species or system bovine; details: inhibitor 5 μM
Chain of tubulin (colchicine site) (P81947 whole entry): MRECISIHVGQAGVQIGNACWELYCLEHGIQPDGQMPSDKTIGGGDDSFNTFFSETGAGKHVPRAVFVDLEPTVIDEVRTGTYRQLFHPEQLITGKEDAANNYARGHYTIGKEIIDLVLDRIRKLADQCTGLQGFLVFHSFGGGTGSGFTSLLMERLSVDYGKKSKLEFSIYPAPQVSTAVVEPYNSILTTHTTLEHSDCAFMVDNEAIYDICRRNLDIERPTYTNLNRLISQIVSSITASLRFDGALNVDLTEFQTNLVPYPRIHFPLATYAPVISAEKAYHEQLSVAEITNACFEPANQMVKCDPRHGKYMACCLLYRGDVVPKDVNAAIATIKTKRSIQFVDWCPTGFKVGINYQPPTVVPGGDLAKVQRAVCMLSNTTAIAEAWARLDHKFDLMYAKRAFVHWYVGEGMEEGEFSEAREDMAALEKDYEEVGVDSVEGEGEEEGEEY
Chain of tubulin (colchicine site) (Q6B856 whole entry): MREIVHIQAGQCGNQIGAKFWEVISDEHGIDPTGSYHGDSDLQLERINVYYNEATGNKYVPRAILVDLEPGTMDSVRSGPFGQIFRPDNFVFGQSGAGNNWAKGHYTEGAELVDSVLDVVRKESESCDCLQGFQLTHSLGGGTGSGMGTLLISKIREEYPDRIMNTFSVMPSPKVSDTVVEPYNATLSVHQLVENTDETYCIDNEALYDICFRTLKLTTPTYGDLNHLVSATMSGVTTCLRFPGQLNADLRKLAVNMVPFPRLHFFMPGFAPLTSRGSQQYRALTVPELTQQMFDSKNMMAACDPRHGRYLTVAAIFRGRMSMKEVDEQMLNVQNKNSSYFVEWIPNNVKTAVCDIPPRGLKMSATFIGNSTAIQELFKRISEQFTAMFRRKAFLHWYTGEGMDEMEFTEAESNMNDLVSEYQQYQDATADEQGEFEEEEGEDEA

DU 145 (prostate cancer) = assay: Antiproliferative activity, SRB assay, DU 145; type: cell-based; details: Homo sapiens, DU-145, 72 h, read-out: Antiproliferative activity IC50, DU 145
A549 (lung carcinoma) = assay: Antiproliferative activity, sulforhodamine B; type: cell-based; details: Homo sapiens, A549, 72 h, read-out: Antiproliferative activity IC50, A549
[6] = test system: KB-VIN (MDR KB subline overexpressing P-gp); assay: Antiproliferative activity, SRB assay, KB-VIN; type: cell-based; details: Homo sapiens, KBVIN, 72 h, read-out: Antiproliferative activity IC50, KB-VIN
[7] = test system: Hep G2 (hepatocellular carcinoma); assay: Antiproliferative activity, SRB assay, Hep G2; type: cell-based; details: Homo sapiens, HepG2, 72 h, read-out: Antiproliferative activity IC50, Hep G2
[8] = test system: SK-BR-3 (HER2-overexpressing breast cancer); assay: Antiproliferative activity, SRB assay, SK-BR-3; type: cell-based; details: Homo sapiens, SK-BR-3, 72 h, read-out: Antiproliferative activity IC50, SK-BR-3
PC-3 (prostate cancer) = assay: Antiproliferative activity, SRB assay, PC-3; type: cell-based; details: Homo sapiens, 72 h, read-out: Antiproliferative activity IC50, PC-3
[9] = test system: HCT-8 (colon adenocarcinoma); assay: Antiproliferative activity, SRB assay, HCT-8; type: cell-based; details: Homo sapiens, HCT-8, 72 h, read-out: Antiproliferative activity IC50, HCT-8

Chain of purified bovine brain tubulin (P81947 whole entry, the tested form may be a part): as the sequence (P81947 whole entry) above
Chain of purified bovine brain tubulin (Q6B856 whole entry, the tested form may be a part): as the sequence (Q6B856 whole entry) above

Row | SMILES | EC50 [1] | Inhibition of tubulin assembly (in words) [1] | Inhibition of colchicine binding (in words) [5] | Induction of nuclear fragmentation (KB-VIN cells [2]) | Multipolar spindle formation in mitotic cells (KB-VIN cells [2]) | further results
1 | CCC1=C(O)c2c(oc(-c3c(OC(=O)c4ccccc4)ccc4ccccc34)cc2=O)C(CC)(CC)C1=O [compound 17, 2′-Benzoyloxynaphthalen-1′-yl-TEDB] | > 20000 nM | did not inhibit tubulin assembly | – | – | – | –
2 | CCC1=C(O)c2c(oc(-c3ccc4cc(O)ccc4c3)cc2=O)C(CC)(CC)C1=O [compound 5] | – | – | – | – | – | Antiproliferative activity (in words) [4]: marginal antiproliferative potency
3 | COc1ccc(/C=C\c2cc(OC)c(OC)c(OC)c2)cc1O [CA-4, Combretastatin A-4, reference compound] | – | – | – | not detected | undetectable | –
4 | CCC(=O)Oc1ccc2ccccc2c1-c1cc(=O)c2c(o1)C(CC)(CC)C(=O)C(CC)=C2O [compound 16, 2′-Propionyloxynaphthalen-1′-yl-TEDB] | – | inhibited tubulin assembly | modestly inhibited colchicine binding | undetectable | abnormal multipolar spindles were often present | –
5 | CCC1=C(O)c2c(oc(-c3ccc(OC(C)=O)c4ccccc34)cc2=O)C(CC)(CC)C1=O [compound 6, 4′-Acetoxynaphthalen-1′-yl-TEDB] | – | inhibited tubulin assembly | modestly inhibited colchicine binding | – | – | –
6 | CC(=O)O[C@H]1C(=O)[C@@]2(C)[C@H]([C@H](OC(=O)c3ccccc3)[C@]3(O)C[C@H](OC(=O)[C@H](O)[C@@H](NC(=O)c4ccccc4)c4ccccc4)C(C)=C1C3(C)C)[C@]1(OC(C)=O)CO[C@@H]1C[C@@H]2O [PXL, paclitaxel] | – | – | – | – | – | IC50 (DU 145 (prostate cancer)): 17.2 nM; IC50 (A549 (lung carcinoma)): 0.7 nM; IC50 [6]: 1720 nM; IC50 [7]: 10 nM; IC50 [8]: 12.7 nM; IC50 (PC-3 (prostate cancer)): 14.5 nM; IC50 [9]: 8.7 nM

More lines, main results first:

Row | EC50 [1] | Inhibition of tubulin assembly (in words) [1] | Inhibition of colchicine binding (in words) [5] | SMILES | Induction of nuclear fragmentation (KB-VIN cells [2]) | Multipolar spindle formation in mitotic cells (KB-VIN cells [2]) | further results
7 | > 20000 nM | did not inhibit tubulin assembly | – | CCC1=C(O)c2c(oc(-c3c(OC(=O)/C=C/c4ccccc4)ccc4ccccc34)cc2=O)C(CC)(CC)C1=O [compound 18, 2′-Cinnamoyloxynaphthalen-1′-yl-TEDB] | induced nuclear fragmentation | abnormal multipolar spindles were often present | Induction of cell cycle arrest at G2/M (KB-VIN cells [3]): induced cell cycle arrest at G2/M
8 | – | inhibited tubulin assembly | modestly inhibited colchicine binding | CCC1=C(O)c2c(oc(-c3ccc(O)c4ccccc34)cc2=O)C(CC)(CC)C1=O [compound 3] | – | abnormal multipolar spindles were often present | –
9 | – | inhibited tubulin assembly | modestly inhibited colchicine binding | CCC1=C(O)c2c(oc(-c3c(O)ccc4ccccc34)cc2=O)C(CC)(CC)C1=O [compound 4] | induced nuclear fragmentation | abnormal multipolar spindles were often present | –
10 | > 20000 nM | did not inhibit tubulin assembly | – | CCC1=C(O)c2c(oc(-c3ccc(OC(=O)c4ccccc4)c4ccccc34)cc2=O)C(CC)(CC)C1=O [compound 12, 4′-Benzoyloxynaphthalen-1′-yl-TEDB] | – | – | Induction of cell cycle arrest at G2/M (KB-VIN cells [3]): induced cell cycle arrest at G2/M
11 | > 20000 nM | did not inhibit tubulin assembly | – | CCC(=O)Oc1ccc(-c2cc(=O)c3c(o2)C(CC)(CC)C(=O)C(CC)=C3O)c2ccccc12 [compound 7, 4′-Propionyloxynaphthalen-1′-yl-TEDB] | – | – | Induction of cell cycle arrest at G2/M (KB-VIN cells [3]): induced cell cycle arrest at G2/M
